According to ChEMBL document CHEMBL3286164, “Anti-proliferative effect of chalcone derivatives through inactivation of NF-κB in human cancer cells” (Bioorg Med Chem, 2014):

How the values were obtained:
[1] = Inhibition of NF-kappaB in mouse RAW264.7 cells incubated for 2 hrs prior to LPS challenge measured after 16 hrs by SEAP assay; assay type: cell-based
Procedure, shortened: (§1)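 Reporter cells: RAW 264.7 carrying stably integrated pNF-κB-SEAP-NPT, or THP-1 transfected with pNF-κB-SEAP. Cells were pretreated with compound for 2 h, then stimulated with LPS (1 µg/ml) for 16 h. Culture-medium aliquots were heated at 65 °C for 5 min and incubated with 4-methylumbelliferyl phosphate (500 µM) in the dark for 1 h. Fluorescence was read at ex 360/em 449 nm as RFU. IC50 is the mean of three experiments.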

[2] = tested on: ACHN; experiment: Antiproliferative activity against human ACHN cells by SRB method; assay type: functional
Procedure, shortened: (§2)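 GI50 against human cancer cell lines is the mean of three independent experiments.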

[3] = tested on: NCI-H23; experiment: Antiproliferative activity against human NCI-H23 cells by SRB method; assay type: functional; procedure, shortened: as §2
[4] = tested on: MDA-MB-231; experiment: Antiproliferative activity against human MDA-MB-231 cells by SRB method; assay type: functional; procedure, shortened: as §2
[5] = Antiproliferative activity against human HCT15 cells by SRB method; assay type: functional; settings: HCT-15; procedure, shortened: as §2
[6] = Antiproliferative activity against human NUGC3 cells by SRB method; assay type: functional; settings: NUGC-3; procedure, shortened: as §2
[7] = tested on: PC-3; experiment: Antiproliferative activity against human PC3 cells by SRB method; assay type: functional; procedure, shortened: as §2
[8] = target: Nuclear factor NF-kappa-B complex (Homo sapiens, UniProt P19838+Q00653+Q04206); experiment: Inhibition of NF-kappaB in human THP1 cells incubated for 2 hrs prior to LPS challenge measured after 16 hrs by SEAP assay; assay type: cell-based, THP-1; procedure, shortened: as §1
Nuclear factor NF-kappa-B complex, sequence (P19838 1-433 limits assumed): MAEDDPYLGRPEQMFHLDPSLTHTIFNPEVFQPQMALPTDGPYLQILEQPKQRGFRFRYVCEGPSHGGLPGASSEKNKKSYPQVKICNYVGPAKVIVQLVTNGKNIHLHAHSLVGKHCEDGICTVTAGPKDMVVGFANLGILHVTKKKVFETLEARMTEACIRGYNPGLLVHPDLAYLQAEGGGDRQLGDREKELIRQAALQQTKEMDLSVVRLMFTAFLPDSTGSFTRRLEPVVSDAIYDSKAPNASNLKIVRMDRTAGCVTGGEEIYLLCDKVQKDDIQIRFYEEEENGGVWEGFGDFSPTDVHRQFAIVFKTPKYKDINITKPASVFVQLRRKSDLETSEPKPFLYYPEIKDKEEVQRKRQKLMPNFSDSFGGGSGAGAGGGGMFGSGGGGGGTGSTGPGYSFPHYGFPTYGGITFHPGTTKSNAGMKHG
Nuclear factor NF-kappa-B complex, sequence (Q00653 1-454 limits assumed): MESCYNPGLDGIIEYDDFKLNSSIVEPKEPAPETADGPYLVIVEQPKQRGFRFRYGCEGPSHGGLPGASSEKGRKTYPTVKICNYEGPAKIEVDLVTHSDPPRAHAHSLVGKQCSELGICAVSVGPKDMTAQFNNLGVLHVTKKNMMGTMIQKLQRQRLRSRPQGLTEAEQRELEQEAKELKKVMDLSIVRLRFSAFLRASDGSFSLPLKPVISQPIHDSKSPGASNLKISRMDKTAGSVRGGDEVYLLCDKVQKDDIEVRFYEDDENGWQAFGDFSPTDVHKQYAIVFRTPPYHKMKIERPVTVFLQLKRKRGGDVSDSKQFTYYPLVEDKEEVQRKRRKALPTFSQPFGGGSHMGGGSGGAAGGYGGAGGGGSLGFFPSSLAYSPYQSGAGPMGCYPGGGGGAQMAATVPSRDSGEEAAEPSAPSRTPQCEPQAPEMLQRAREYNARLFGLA
Nuclear factor NF-kappa-B complex, sequence (Q04206 whole entry): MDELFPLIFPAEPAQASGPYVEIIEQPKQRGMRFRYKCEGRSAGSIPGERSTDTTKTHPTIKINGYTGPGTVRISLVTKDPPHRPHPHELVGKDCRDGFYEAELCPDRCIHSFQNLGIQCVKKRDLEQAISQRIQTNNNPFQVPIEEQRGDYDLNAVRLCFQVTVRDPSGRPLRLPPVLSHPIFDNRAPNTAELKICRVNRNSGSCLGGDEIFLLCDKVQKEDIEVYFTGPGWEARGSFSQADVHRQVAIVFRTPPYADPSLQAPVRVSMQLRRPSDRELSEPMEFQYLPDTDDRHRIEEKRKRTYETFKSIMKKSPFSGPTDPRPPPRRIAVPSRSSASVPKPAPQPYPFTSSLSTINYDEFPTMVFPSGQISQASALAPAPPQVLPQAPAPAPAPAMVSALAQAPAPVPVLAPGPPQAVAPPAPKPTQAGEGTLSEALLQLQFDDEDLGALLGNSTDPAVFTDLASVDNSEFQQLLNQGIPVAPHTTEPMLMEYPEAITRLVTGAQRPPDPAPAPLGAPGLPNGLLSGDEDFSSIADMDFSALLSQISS

Row | Compound | IC50 [1] | GI50 [2] | GI50 [3] | GI50 [4] | GI50 [7] | IC50 [8] | GI50 [5] | GI50 [6]
1 | O=C(/C=C/c1ccc(O)cc1)c1c(O)cccc1OCC1CCCCC1 | – | > 30 µM | > 30 µM | > 30 µM | > 30 µM | – | > 30 µM | > 30 µM
2 | O=C(/C=C/c1ccc(O)cc1)c1c(O)cccc1OCc1ccccc1 | – | > 30 µM | > 30 µM | > 30 µM | > 30 µM | – | > 30 µM | > 30 µM
3 | O=C(/C=C/c1ccc(O)cc1)c1c(O)cccc1OCC1CCCC1 | – | 3.51 µM | 3.16 µM | 3.41 µM | 3.04 µM | 13 µM | 3.41 µM | 2.14 µM
4 | CCC(CC)COc1cccc(O)c1C(=O)/C=C/c1ccc(O)cc1 | – | 3.37 µM | 3.21 µM | 3.13 µM | 3.39 µM | 12 µM | 3.42 µM | 1.96 µM
5 | O=C(/C=C/c1ccc(O)cc1)c1c(O)cccc1OCCC1CCCC1 | – | 3.4 µM | 3.37 µM | 3.34 µM | 3.48 µM | 18 µM | 3.31 µM | 3.2 µM
6 | O=C(/C=C/c1ccc(O)cc1)c1c(O)cccc1OCCC1CCCCC1 | – | > 30 µM | > 30 µM | > 30 µM | > 30 µM | > 30 µM | > 30 µM | > 30 µM
7 | O=C(/C=C/c1ccc(O)cc1)c1c(O)cccc1OCC12CC3CC(CC(C3)C1)C2 | – | > 30 µM | > 30 µM | > 30 µM | > 30 µM | > 30 µM | > 30 µM | > 30 µM
8 | COc1cccc2c1C(=O)c1c(O)c3c(c(O)c1C2=O)C[C@@](O)(C(=O)CO)C[C@@H]3O[C@H]1C[C@H](N)[C@H](O)[C@H](C)O1 [DOXORUBICIN] | – | – | – | – | – | – | – | 1 µM

More lines, main results first:

Row | IC50 [1] | GI50 [2] | GI50 [3] | GI50 [4] | GI50 [7] | IC50 [8] | Compound | GI50 [5] | GI50 [6]
9 | 10 µM | 11.3 µM | 12.1 µM | 10.3 µM | 11.5 µM | – | CC(C)CCOc1cccc(O)c1C(=O)/C=C/c1ccc(O)cc1 | 10.6 µM | 12.4 µM
10 | – | > 30 µM | > 30 µM | > 30 µM | > 30 µM | – | CCCCCCOc1cccc(O)c1C(=O)/C=C/c1ccc(O)cc1 | > 30 µM | > 30 µM
11 | – | 3.63 µM | 11.3 µM | 3.48 µM | 3.6 µM | 11 µM | CC(C)CCCOc1cccc(O)c1C(=O)/C=C/c1ccc(O)cc1 | 11.6 µM | 3.52 µM
12 | – | > 30 µM | > 30 µM | > 30 µM | > 30 µM | > 30 µM | CCCCOc1cccc(O)c1C(=O)/C=C/c1ccc(O)cc1 | > 30 µM | > 30 µM
13 | – | 3.14 µM | 3.13 µM | 2.38 µM | 3.22 µM | 3 µM | CC(C)(C)CCOc1cccc(O)c1C(=O)/C=C/c1ccc(O)cc1 | 3.43 µM | 3.3 µM
14 | – | 3.29 µM | 3.22 µM | 3.52 µM | 2.97 µM | 8 µM | CC(C)COc1cccc(O)c1C(=O)/C=C/c1ccc(O)cc1 | 2.6 µM | 2.98 µM
15 | – | > 30 µM | > 30 µM | > 30 µM | > 30 µM | > 30 µM | CC(C)=CCOc1cccc(O)c1C(=O)/C=C/c1ccc(O)cc1 | > 30 µM | > 30 µM
16 | – | 8.45 µM | 4.77 µM | 11.2 µM | 6.5 µM | 2.8 µM | CC(C)(C)CCOc1cccc(O)c1C(=O)/C=C/c1ccc(C(=O)O)cc1 | 2.17 µM | 5.44 µM
17 | – | 3.3 µM | 2.95 µM | 2.11 µM | 3.25 µM | 1.2 µM | CC(C)(C)CCOc1cccc(O)c1C(=O)/C=C/c1ccc(S(N)(=O)=O)cc1 | 2.93 µM | 1.17 µM
18 | – | > 30 µM | > 30 µM | > 30 µM | > 30 µM | > 30 µM | COc1cccc(OCCC(C)(C)C)c1C(=O)/C=C/c1ccc(O)cc1 | > 30 µM | > 30 µM
19 | – | > 30 µM | > 30 µM | > 30 µM | > 30 µM | > 30 µM | CC(C)(C)CCOc1cccc(O)c1C(=O)CCc1ccc(O)cc1 | > 30 µM | > 30 µM
